In ChEMBL document CHEMBL1125259, “Lipophilic glycosyl phosphotriester derivatives of AZT: synthesis, NMR transmembrane transport study, and antiviral activity” (1991):

How the values were obtained:
[1] = target: Human immunodeficiency virus type 1 reverse transcriptase (Human immunodeficiency virus 1) (UniProt Q72547); experiment: Compound ability to inhibit the production of HIV reverse transcriptase (RT) in preinfected PBL (peripheral blood lymphocytes) at 21 days at a concentration 1 uM; type: functional
In short: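 PBL were infected with HIV-1 for 1 h at 37 °C, washed twice, and resuspended in complete medium with 10% interleukin-2 and anti-human α-interferon (1000 units/mL). Cells were plated at 1×10^6 cells/well with or without compound. At each time point, 50 µL supernatant was taken for RT assay ([³H]dTTP incorporation, cpm).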

[2] = target: Human immunodeficiency virus type 1 reverse transcriptase (Human immunodeficiency virus 1) (UniProt Q72547); experiment: Compound ability to inhibit the production of HIV reverse transcriptase (RT) in culture supernatant of CEM-CL13 on at 7 days at a concentration 5 uM; type: functional
In short: (§1)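 CEM-C113 cells in RPMI 1640 with 5% heat-inactivated FCS and polybrene (2 µg/mL) were plated at 1×10^5 cells/mL with compound in PBS, in triplicate, and infected with HIV-1 LAV-Bru. From day 7, every 3–4 days, fresh medium with or without drug was added and 50 µL supernatant was taken for RT microassay. The RT microassay used poly(rA)-oligo(dT) and (methyl-³H)dTTP for 1 h at 37 °C, with TCA precipitation, read as cpm/50 µL.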

[3] = target: Human immunodeficiency virus type 1 reverse transcriptase (Human immunodeficiency virus 1) (UniProt Q72547); experiment: Compound ability to inhibit the production of HIV reverse transcriptase (RT) in culture supernatant of CEM-CL13 on at 26 days at a concentration 5 uM; type: functional; in short: as §1
[4] = target: Human immunodeficiency virus type 1 reverse transcriptase (Human immunodeficiency virus 1) (UniProt Q72547); details: at 25 µM
[5] = target: Human immunodeficiency virus type 1 reverse transcriptase (Human immunodeficiency virus 1) (UniProt Q72547); experiment: Compound ability to inhibit the production of HIV reverse transcriptase (RT) in culture supernatant of monocytic U937 on at 11 days at a concentration 5 uM; type: functional
In short: (§2)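 HIV-1-infected monocytic U937 cultures were kept up to 14 days with compound. Supernatant RT activity was measured as for CEM-C113, as [³H] cpm/50 µL. % inhibition = 100 − 100 × (cpm of treated samples / cpm of control virus).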

[6] = target: Human immunodeficiency virus type 1 reverse transcriptase (Human immunodeficiency virus 1) (UniProt Q72547); experiment: Percent inhibition measured as the production of HIV reverse transcriptase (RT) in culture supernatant of monocytic U937 on at 14 days at a concentration 5 uM; type: functional
In short: (§3)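 U937 cells in RPMI 1640 with 5% heat-inactivated FCS, penicillin, streptomycin and polybrene (2 μg/mL), 37 °C, 5% CO2. Infected with HIV-1 LAV-Bru; compounds diluted in PBS. 50 μL supernatant aliquots were assayed for RT: 1 h, 37 °C, pH 7.8, Mg2+, poly(rA)-oligo(dT), [3H]dTTP, TCA-pyrophosphate stop, filter counting. % inhibition = 100 − 100 × (treated cpm / virus-control cpm).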

[7] = target: Human immunodeficiency virus type 1 reverse transcriptase (Human immunodeficiency virus 1) (UniProt Q72547); experiment: Percent inhibition measured as the production of HIV reverse transcriptase (RT) in culture supernatant of monocytic U937 on at 11 days at a concentration 5 uM; type: functional; in short: as §3
[8] = target: Human immunodeficiency virus type 1 reverse transcriptase (Human immunodeficiency virus 1) (UniProt Q72547); experiment: Percent inhibition measured as the production of HIV reverse transcriptase (RT) in culture supernatant of monocytic U937 on at 11 days at a concentration 0.2 uM; type: functional; in short: as §2
[9] = target: Human immunodeficiency virus type 1 reverse transcriptase (Human immunodeficiency virus 1) (UniProt Q72547); experiment: Compound ability to inhibit the production of HIV reverse transcriptase (RT) in culture supernatant of monocytic U937 on at 11 days at a concentration 0.2 uM; type: functional; in short: as §2
[10] = target: Human immunodeficiency virus type 1 reverse transcriptase (Human immunodeficiency virus 1) (UniProt Q72547); experiment: Percent inhibition measured as the production of HIV reverse transcriptase (RT) in culture supernatant of monocytic U937 on at 7 days at a concentration 0.2 uM; type: functional; in short: as §3
[11] = target: Human immunodeficiency virus type 1 reverse transcriptase (Human immunodeficiency virus 1) (UniProt Q72547); experiment: Compound ability to inhibit the production of HIV reverse transcriptase (RT) in culture supernatant of monocytic U937 on at 14 days at a concentration 0.2 uM; type: functional; in short: as §2
[12] = target: Human immunodeficiency virus type 1 reverse transcriptase (Human immunodeficiency virus 1) (UniProt Q72547); experiment: Compounds were evaluated for anti-RT activity by MTT dose and %protection was reported at 7 days of culture
In short: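 HIV-1 was preincubated with compound at 25 µM for 60 min at 37 °C, pelleted, and added to CEM-C113 cells (1×10^5 cells/mL) for 60 min at 37 °C. Medium was then replaced without compound. At days 7 and 9, viability was read by MTT assay on 100 µL of cell suspension.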

## Cc1cn([C@H]2C[C@H](N=[N+]=[N-])[C@@H](COP(=O)(O)OCCO[C@H]3O[C@H](CO)[C@@H](O)[C@H](O)[C@@H]3O)O2)c(=O)[nH]c1=O
[1]
  Activity (c.p.m. 50ul-1): 21300
[2]
  Activity (c.p.m. 50ul-1): 1670
[3]
  Activity (c.p.m. 50ul-1): 42000
[4]
  inhibition: 77%
[5]
  Activity (c.p.m. 50ul-1): 192000
[6]
  inhibition: 0%
[7]
  inhibition: 0%

## CCCCCCCCCCCCCCCCOP(=O)(OC[C@H]1OC(O)[C@H](O)[C@@H](O)[C@@H]1O)OC[C@H]1OC(n2cc(C)c(=O)[nH]c2=O)C[C@@H]1N=[N+]=[N-] (stereo partly specified)
[8]
  inhibition: 0%
[1]
  Activity (c.p.m. 50ul-1): 71100
[9]
  Activity (c.p.m. 50ul-1): 178000
[10]
  inhibition: 0%
[11]
  Activity (c.p.m. 50ul-1): 16000

## Cc1cn([C@H]2C[C@H](N=[N+]=[N-])[C@@H](COP(=O)(O)OC[C@H]3OC(O)[C@H](O)[C@@H](O)[C@@H]3O)O2)c(=O)[nH]c1=O (stereo partly specified)
[1]
  Activity (c.p.m. 50ul-1): 16100
[2]
  Activity (c.p.m. 50ul-1): 1100
[12]
  Protection: 36%
[3]
  Activity (c.p.m. 50ul-1): 6000
[4]
  inhibition: 73%
[5]
  Activity (c.p.m. 50ul-1): 211000
[6]
  inhibition: 0%
[7]
  inhibition: 0%

## Cc1cn([C@H]2C[C@H](N=[N+]=[N-])[C@@H](COP(=O)(O)OC[C@H]3OC(O)[C@@H](O)[C@@H](O)[C@@H]3O)O2)c(=O)[nH]c1=O (stereo partly specified)
[1]
  Activity (c.p.m. 50ul-1): 33100
[2]
  Activity (c.p.m. 50ul-1): 1500
[3]
  Activity (c.p.m. 50ul-1): 103000
[4]
  inhibition: 86%
[5]
  Activity (c.p.m. 50ul-1): 193000
[6]
  inhibition: 0%
[7]
  inhibition: 0%

## Cc1cn([C@H]2C[C@H](N=[N+]=[N-])[C@@H](CO)O2)c(=O)[nH]c1=O [ZIDOVUDINE]
[8]
  inhibition: 0%
[1]
  Activity (c.p.m. 50ul-1): 44400
[2]
  Activity (c.p.m. 50ul-1): 900
[9]
  Activity (c.p.m. 50ul-1): 152000
[3]
  Activity (c.p.m. 50ul-1): 1300
[4]
  inhibition: 96%
[5]
  Activity (c.p.m. 50ul-1): 118000
[10]
  inhibition: 91%
[11]
  Activity (c.p.m. 50ul-1): 60000
[6]
  inhibition: 0%
[7]
  inhibition: 18%

## CCCCCCCCCCCCCCCCOP(=O)(OCCO[C@H]1O[C@H](CO)[C@@H](O)[C@H](O)[C@@H]1O)OCC1OC(n2cc(C)c(=O)[nH]c2=O)CC1N=[N+]=[N-] (stereo partly specified)
[8]
  inhibition: 9%
[9]
  Activity (c.p.m. 50ul-1): 131000
[10]
  inhibition: 0%
[11]
  Activity (c.p.m. 50ul-1): 30000

## CCCCCCCCCCCCCCCCOP(=O)(OC[C@H]1OC(O)[C@@H](O)[C@@H](O)[C@@H]1O)OC[C@H]1OC(n2cc(C)c(=O)[nH]c2=O)C[C@@H]1N=[N+]=[N-] (stereo partly specified)
[8]
  inhibition: 0%
[9]
  Activity (c.p.m. 50ul-1): 227000
[10]
  inhibition: 0%
[11]
  Activity (c.p.m. 50ul-1): 27000
